Assay results reported in ChEMBL document CHEMBL1155063 (Bioorg Med Chem, 2008).

Experiments:
[1] = target: T1, Telomerase reverse transcriptase (Homo sapiens, UniProt O14746); experiment: Effect on human TERT expressed in BJ1 cells at 10 uM after 24 hrs by SEAP assay relative to control; conditions: BJ
A498 = experiment: Cytotoxicity against human A498 cells at 10 uM after 48 hrs by MTT assay; assay type: functional; conditions: A498, 48 h
In short: (§1)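 Single-dose screen on the NCI 60-cell-line panel, run to the Developmental Therapeutics Program protocol (one-dose mean graph). Each value is the growth percentage of treated cells against untreated control cells.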

PC-3 = experiment: Cytotoxicity against human PC3 cells at 10 uM after 48 hrs by MTT assay; assay type: functional; conditions: PC-3, 48 h, values are per cent of control
In short: as §1

TK-10 = experiment: Cytotoxicity against human TK10 cells at 10 uM after 48 hrs by MTT assay; assay type: functional; conditions: TK-10, 48 h, values are per cent of control
In short: (§2)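 Single-dose screen in the NCI 60-cell-line panel, run according to the Developmental Therapeutics Program protocol (one-dose mean graph). The result is the growth percentage of treated cells relative to untreated control cells.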

UACC-257 = experiment: Cytotoxicity against human UACC257 cells at 10 uM after 48 hrs by MTT assay; assay type: functional; conditions: UACC-257, 48 h, values are per cent of control
In short: as §2

MDA-MB-231 = experiment: Cytotoxicity against human MDA-MB-231/ATCC cells at 10 uM after 48 hrs by MTT assay; assay type: functional; conditions: MDA-MB-231, 48 h
In short: as §1

SF-295 = experiment: Cytotoxicity against human SF295 cells at 10 uM after 48 hrs by MTT assay; assay type: functional; conditions: SF-295, 48 h, values are per cent of control
In short: as §1

SK-MEL-28 = experiment: Cytotoxicity against human SK-MEL-28 cells at 10 uM after 48 hrs by MTT assay; assay type: functional; conditions: SK-MEL-28, 48 h, values are per cent of control
In short: as §1

HCC 2998 = experiment: Growth percent of human HCC2998 cells at 10 uM after 48 hrs by MTT assay; conditions: HCC 2998, 48 h
NCI/ADR-RES = experiment: Cytotoxicity against human NCI/ADR-RES cells at 10 uM after 48 hrs by MTT assay; assay type: functional
In short: as §1

U-251 = experiment: Cytotoxicity against human U251 cells at 10 uM after 48 hrs by MTT assay; assay type: functional; conditions: U-251, 48 h, values are per cent of control
In short: as §2

Hs-578T = experiment: Cytotoxicity against human HS578T cells at 10 uM after 48 hrs by MTT assay; assay type: functional; conditions: values are per cent of control
In short: as §1

SK-OV-3 = experiment: Cytotoxicity against human SKOV3 cells at 10 uM after 48 hrs by MTT assay; assay type: functional; conditions: SK-OV-3, 48 h
In short: as §1

[2] = target: T1, Telomerase reverse transcriptase; experiment: Effect on human TERT expressed in H1299 cells at 10 uM after 24 hrs by SEAP assay relative to control
SF-268 = experiment: Cytotoxicity against human SF268 cells at 10 uM after 48 hrs by MTT assay; assay type: functional; conditions: SF-268, 48 h, values are per cent of control
In short: as §1

[3] = target: T1, Telomerase reverse transcriptase; experiment: Effect on human TERT expressed in H1299 cells at 100 uM after 24 hrs by SEAP assay relative to control
T47D = experiment: Cytotoxicity against human T47D cells at 10 uM after 48 hrs by MTT assay; assay type: functional
In short: as §2

[4] = target: T1, Telomerase reverse transcriptase; experiment: Effect on human TERT expressed in H1299 cells at 1 uM after 24 hrs by SEAP assay relative to control
RPMI-8226 = experiment: Cytotoxicity against human RPMI-8226 cells at 10 uM after 48 hrs by MTT assay; assay type: functional; conditions: RPMI-8226, 48 h
In short: as §1

NCI-H23 = experiment: Cytotoxicity against human NCI-H23 cells at 10 uM after 48 hrs by MTT assay; assay type: functional; conditions: NCI-H23, 48 h
In short: as §1

SNB-19 = experiment: Cytotoxicity against human SNB19 cells at 10 uM after 48 hrs by MTT assay; assay type: functional; conditions: SNB-19, 48 h, values are per cent of control
In short: as §1

MOLT-4 = experiment: Cytotoxicity against human MOLT4 cells at 10 uM after 48 hrs by MTT assay; assay type: functional; conditions: MOLT-4, 48 h
In short: as §1

[5] = target: T1, Telomerase reverse transcriptase; experiment: Effect on human TERT expressed in BJ1 cells at 100 uM after 24 hrs by SEAP assay relative to control; conditions: BJ
K562 = experiment: Cytotoxicity against human K562 cells at 10 uM after 48 hrs by MTT assay; assay type: functional; conditions: K562, 48 h
In short: as §1

[6] = Cytotoxicity against human TERT immortalized BJ1 cells at 1 uM after 48 hrs by MTT assay relative to control; assay type: cell-based, BJ
In short: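 hTERT-immortalized BJ1 fibroblasts were grown in DMEM with 10% FCS, 1 mM pyruvate and 4 mM […]. Cells (about 2 × 10^3 per well) were seeded and held 24 h at 37 °C. Compounds were freshly dissolved in DMSO, diluted into medium and left on the cells 48 h. MTT was added for 4 h, then SDS/DMF lysis buffer for 16 h. Absorbance was read at 550 nm and expressed relative to untreated cells (100%).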

SR = experiment: Cytotoxicity against human SR cells at 10 uM after 48 hrs by MTT assay; assay type: functional
In short: as §2

COLO 205 = experiment: Cytotoxicity against human COLO205 cells at 10 uM after 48 hrs by MTT assay; assay type: functional; conditions: COLO 205, 48 h, values are per cent of control
In short: as §1

CCRF-CEM = experiment: Cytotoxicity against human CCRF-CEM cells at 10 uM after 48 hrs by MTT assay; assay type: functional
In short: as §1

SW-620 = experiment: Cytotoxicity against human SW620 cells at 10 uM after 48 hrs by MTT assay; assay type: functional; conditions: SW-620, 48 h, values are per cent of control
In short: as §2

HOP-62 = experiment: Cytotoxicity against human HOP62 cells at 10 uM after 48 hrs by MTT assay; assay type: functional; conditions: HOP-62, 48 h
In short: as §1

UACC-62 = experiment: Cytotoxicity against human UACC62 cells at 10 uM after 48 hrs by MTT assay; assay type: functional; conditions: UACC-62, 48 h, values are per cent of control
In short: as §2

SN12C = experiment: Cytotoxicity against human SN12C cells at 10 uM after 48 hrs by MTT assay; assay type: functional
In short: as §1

NCI-H460 = experiment: Growth percent of human NCI-H460 cells at 10 uM after 48 hrs by MTT assay; conditions: NCI-H460, 48 h
MCF7 = experiment: Cytotoxicity against human MCF7 cells at 10 uM after 48 hrs by MTT assay; assay type: functional; conditions: MCF7, 48 h, values are per cent of control
In short: as §1

NCI-H322M = experiment: Cytotoxicity against human NCI-H322M cells at 10 uM after 48 hrs by MTT assay; assay type: functional
In short: as §1

T1 sequence (O14746 whole entry): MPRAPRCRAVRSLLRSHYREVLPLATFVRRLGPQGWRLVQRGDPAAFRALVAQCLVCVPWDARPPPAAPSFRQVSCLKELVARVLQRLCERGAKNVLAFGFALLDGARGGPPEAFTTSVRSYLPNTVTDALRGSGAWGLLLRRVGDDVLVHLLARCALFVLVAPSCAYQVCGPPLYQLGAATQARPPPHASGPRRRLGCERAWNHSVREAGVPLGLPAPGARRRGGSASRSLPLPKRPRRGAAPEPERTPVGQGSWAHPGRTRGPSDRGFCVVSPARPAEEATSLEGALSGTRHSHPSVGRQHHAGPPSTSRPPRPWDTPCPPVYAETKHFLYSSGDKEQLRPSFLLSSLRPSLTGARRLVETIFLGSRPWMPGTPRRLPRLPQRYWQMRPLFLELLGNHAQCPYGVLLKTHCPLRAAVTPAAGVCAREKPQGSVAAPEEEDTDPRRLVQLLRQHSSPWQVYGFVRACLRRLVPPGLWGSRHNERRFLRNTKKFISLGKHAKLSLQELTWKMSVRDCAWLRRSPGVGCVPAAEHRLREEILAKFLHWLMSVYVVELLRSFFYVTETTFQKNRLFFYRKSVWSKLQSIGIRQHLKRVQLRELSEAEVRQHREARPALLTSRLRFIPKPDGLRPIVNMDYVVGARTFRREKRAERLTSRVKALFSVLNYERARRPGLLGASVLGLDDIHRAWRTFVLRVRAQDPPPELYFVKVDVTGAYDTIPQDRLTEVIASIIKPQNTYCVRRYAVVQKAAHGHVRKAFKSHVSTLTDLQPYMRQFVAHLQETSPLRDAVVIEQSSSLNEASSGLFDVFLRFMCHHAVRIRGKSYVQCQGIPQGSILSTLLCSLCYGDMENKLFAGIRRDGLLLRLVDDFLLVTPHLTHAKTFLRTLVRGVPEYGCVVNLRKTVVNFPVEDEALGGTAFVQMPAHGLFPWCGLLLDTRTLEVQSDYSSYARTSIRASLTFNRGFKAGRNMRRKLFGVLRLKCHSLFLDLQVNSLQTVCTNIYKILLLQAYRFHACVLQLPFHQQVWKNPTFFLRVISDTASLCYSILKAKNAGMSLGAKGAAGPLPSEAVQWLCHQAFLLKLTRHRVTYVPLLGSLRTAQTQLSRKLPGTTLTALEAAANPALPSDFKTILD

SMILES	residual activity [1] [%]	growth percent at 10 µM (A498) [%]	growth, % of control at 10 µM (PC-3) [%]	growth, % of control at 10 µM (TK-10) [%]	growth, % of control at 10 µM (UACC-257) [%]	growth percent at 10 µM (MDA-MB-231) [%]	growth, % of control at 10 µM (SF-295) [%]	growth, % of control at 10 µM (SK-MEL-28) [%]	growth percent at 10 µM (HCC 2998) [%]	growth percent at 10 µM (NCI/ADR-RES) [%]	growth, % of control at 10 µM (U-251) [%]	growth, % of control at 10 µM (Hs-578T) [%]	growth percent at 10 µM (SK-OV-3) [%]	residual activity [2] [%]	growth, % of control at 10 µM (SF-268) [%]	residual activity [3] [%]	growth percent at 10 µM (T47D) [%]	residual activity [4] [%]	growth percent at 10 µM (RPMI-8226) [%]	growth percent at 10 µM (NCI-H23) [%]	also measured
O=C(CCN1CCCC1)Nc1ccc2c(c1)C(=O)c1cc(NC(=O)CCN3CCCC3)ccc1C2=O	67	-0.91	21.7	31.2	-17.9	30.5	48.6	15	20	80.6	18.2	5.26	27.1	29	26.7	17	59	73	47.9	31.5	growth, % of control at 10 µM (SNB-19): 67%; growth percent at 10 µM (MOLT-4): 23%; residual activity [5]: 109%; growth percent at 10 µM (K562): 6.4%; viability at 48 h, 1 µM [6]: 82%; growth percent at 10 µM (SR): 19.8%; growth, % of control at 10 µM (COLO 205): -29%; growth percent at 10 µM (CCRF-CEM): 3.74%; growth, % of control at 10 µM (SW-620): 20%; growth percent at 10 µM (HOP-62): 18.8%; growth, % of control at 10 µM (UACC-62): 42.7%; growth percent at 10 µM (SN12C): 6.68%; growth percent at 10 µM (NCI-H460): 25.5%; growth, % of control at 10 µM (MCF7): 13.3%; growth percent at 10 µM (NCI-H322M): 45.8%
CC(=O)Nc1ccc2c(c1)C(=O)c1cc(NC(C)=O)ccc1C2=O	117	116	103	118	27	104	103	118	105	114	95.1	133	101	87	114	74	96.2	97	121	94.2	growth, % of control at 10 µM (SNB-19): 94.4%; growth percent at 10 µM (MOLT-4): 97%; residual activity [5]: 117%; growth percent at 10 µM (K562): 98.5%; viability at 48 h, 1 µM [6]: 106%; growth percent at 10 µM (SR): 3.61%; growth, % of control at 10 µM (COLO 205): 120%; growth percent at 10 µM (CCRF-CEM): 99.8%; growth, % of control at 10 µM (SW-620): 103%; growth percent at 10 µM (HOP-62): 111%; growth, % of control at 10 µM (UACC-62): 101%; growth percent at 10 µM (SN12C): 113%; growth percent at 10 µM (NCI-H460): 109%; growth, % of control at 10 µM (MCF7): 96.9%; growth percent at 10 µM (NCI-H322M): 97.5%
